The text below walks through data of ChEMBL document CHEMBL1129735, “High-affinity alpha-aminobutyric acid A/benzodiazepine ligands: synthesis and structure-activity relationship studies of a new series of tetracyclic imidazoquinoxalines” (J Med Chem, 1996).

A value given as a limit tells only on which side of the number the result lay.

For test [1], the target named is GABA A receptor alpha-6/beta-2/gamma-2 (Rattus norvegicus, UniProt P18508+P30191+P63138). Kind of test: Displacement of [3H]-Ro- 15-4513 from alpha-6 beta2 gamma2 subunits of Rat GABA-A receptor expressed in Sf-9 insect cell membranes. For orientation: Displacement assays read how much labelled ligand stays bound in the presence of the test substance.
GABA A receptor alpha-6/beta-2/gamma-2, sequence (P18508 whole entry): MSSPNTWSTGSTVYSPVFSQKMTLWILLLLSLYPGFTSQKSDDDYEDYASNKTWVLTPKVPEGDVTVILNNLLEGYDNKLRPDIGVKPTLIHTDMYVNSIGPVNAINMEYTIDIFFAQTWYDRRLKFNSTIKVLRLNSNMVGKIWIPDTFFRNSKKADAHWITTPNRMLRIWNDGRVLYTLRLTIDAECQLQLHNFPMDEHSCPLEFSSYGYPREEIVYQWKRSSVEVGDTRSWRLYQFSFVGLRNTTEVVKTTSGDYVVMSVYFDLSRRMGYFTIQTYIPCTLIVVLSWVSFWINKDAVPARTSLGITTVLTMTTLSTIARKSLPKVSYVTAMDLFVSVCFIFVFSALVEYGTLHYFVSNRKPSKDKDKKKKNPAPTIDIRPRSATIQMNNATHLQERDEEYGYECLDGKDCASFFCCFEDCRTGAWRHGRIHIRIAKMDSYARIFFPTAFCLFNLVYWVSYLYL
GABA A receptor alpha-6/beta-2/gamma-2, sequence (P30191 whole entry): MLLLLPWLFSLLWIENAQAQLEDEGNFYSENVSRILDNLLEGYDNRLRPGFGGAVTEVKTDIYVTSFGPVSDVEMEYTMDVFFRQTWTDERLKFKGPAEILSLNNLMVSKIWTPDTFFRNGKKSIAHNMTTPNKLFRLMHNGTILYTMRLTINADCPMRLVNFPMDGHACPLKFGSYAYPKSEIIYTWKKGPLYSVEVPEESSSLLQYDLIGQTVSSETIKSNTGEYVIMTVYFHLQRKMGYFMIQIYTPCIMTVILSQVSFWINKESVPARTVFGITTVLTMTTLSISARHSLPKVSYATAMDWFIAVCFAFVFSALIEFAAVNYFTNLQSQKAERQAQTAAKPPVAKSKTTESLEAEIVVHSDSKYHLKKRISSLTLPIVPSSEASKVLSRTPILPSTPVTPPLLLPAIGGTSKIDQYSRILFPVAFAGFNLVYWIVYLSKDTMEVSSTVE
GABA A receptor alpha-6/beta-2/gamma-2, sequence (P63138 whole entry): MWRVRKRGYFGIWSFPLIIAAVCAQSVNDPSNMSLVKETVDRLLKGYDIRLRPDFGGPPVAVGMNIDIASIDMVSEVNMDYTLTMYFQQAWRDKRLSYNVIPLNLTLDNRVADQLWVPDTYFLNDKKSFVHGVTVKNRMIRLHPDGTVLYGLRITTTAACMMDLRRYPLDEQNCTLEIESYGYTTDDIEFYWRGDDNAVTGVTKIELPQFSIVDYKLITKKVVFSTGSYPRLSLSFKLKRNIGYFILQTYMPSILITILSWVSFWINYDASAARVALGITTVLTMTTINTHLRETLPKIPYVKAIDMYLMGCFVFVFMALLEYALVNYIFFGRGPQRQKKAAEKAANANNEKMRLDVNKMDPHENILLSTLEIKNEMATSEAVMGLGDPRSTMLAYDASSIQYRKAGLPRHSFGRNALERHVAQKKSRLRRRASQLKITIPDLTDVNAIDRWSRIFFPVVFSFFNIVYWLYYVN
In test [2] the target is GABA-A receptor; alpha-1/beta-2/gamma-2 (Homo sapiens) (UniProt P14867+P47870+P18507). Nature of the test: In vitro efficacy for GABA-A alpha-1-beta-2-gamma-2 subtype expressed in A293 cells in Cl- current assay. Type of test: functional, cell-based. The settings on record: Rattus norvegicus; HEK293. Summed up:
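Stable A293 (human kidney) cells were transfected with α1, β2 and γ2 cDNAs and selected 2 weeks in 1 mg/mL G418; Northern-positive cells were used. Whole-cell patch clamp used a pipette solution of CsCl/EGTA/MgCl2/ATP/Hepes at pH 7.3 and an external normal saline at pH 7.2. GABA with or without drug was applied by U-tube for 10 s. Holding potential was -60 mV, room temperature.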

Test [3] addresses GABA A receptor alpha-6/beta-2/gamma-2 (Rattus norvegicus) (UniProt P18508+P30191+P63138). Nature of the test: Displacement of [3H]-Ro- 15-4513 from alpha-6 beta2 gamma2 subunits of Rat GABA-A receptor expressed in Sf-9 insect cell membrane. Put shortly:
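Sf-9 cells co-infected with baculoviruses for α6, β2 and γ2 subunits at an MOI of 3 pfu and harvested at 60 h. Membranes were made by homogenising in normal saline, then spun at 1000g and 40000g. Binding used 6 nM [3H]Ro 15-4513 with varying test ligand concentrations in normal saline, 60 min at 4 °C. Bound label was separated on glass-fibre filters and counted by scintillation.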

For test [4], the target named is GABA-A receptor; anion channel (Rattus norvegicus) (UniProt O09028+P15431+P18506+P18508+P19969+P20236+P23574+P23576+P28471+P28473+P30191+P62813+P63079+P63138+Q91ZM7+Q9ES14). Nature of the test: Binding to GABA-A receptor complex relative to TBPS binding to picrotoxin convulsant site. Type of test: functional. Put shortly: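 Rat brain membranes ([…]) with 2 nM [35S]TBPS in 1 M NaCl, 10 mM Tris/HCl pH 7.4, 120 min at 24 °C; drugs added from methanol (≤0.2%, constant). Filtration read-out, nonspecific binding with 2 mM unlabeled TBPS.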

In test [5] the target is GABA-A receptor; anion channel. Kind of test: Displacement of [3H]flunitrazepam from GABA-A benzodiazepine receptor of rat cortical membranes. The class given is cell membranes, Membrane.

For orientation: Ki means a dissociation constant, usually derived from enzyme kinetics or from competition with a known ligand. Read a low Ki as a stronger hold on the target. The inhibition is the share of the control response that was lost under treatment. Higher therefore signals a response far below the control. As for `O=C1CNc2cccc3c2N1Cc1c(-c2noc(C4CC4)n2)ncn1-3`, the Ki in test [1] was more than 589 nM; in test [5] it was 19 nM. Also, the Activity in test [2] is 0.39. This compound came in with an inhibition in test [3] of 14.7%. For the same compound, the Ratio in test [4] came out at 0.58.
In the same order, the values of `O=C1CCc2cccc3c2N1Cc1c(-c2noc(C4CC4)n2)ncn1-3` are more than 589 nM, 2.6 nM, 0.07, 0% and 0.09.
For `CC1(C)CC(=O)N2Cc3c(-c4noc(C5CC5)n4)ncn3-c3cccc1c32`, in that order: more than 589 nM, 9.9 nM, 1.1, 35% and 0.75.
In test [1], `O=C1CCC2c3c(-c4noc(C5CC5)n4)ncn3-c3ccccc3N12` (stereo unspecified) gave an inhibition constant (Ki) of 13.2 nM. Further, in test [2], the Activity was 0.29. Also, in test [4], the Ratio is 1.15.
As to `COn1c(=O)n2c3c(cccc31)-n1cnc(-c3noc(C4CC4)n3)c1C2`, the Ki was more than 589 nM in test [1] and 7.3 nM in test [5]. This compound came in with an Activity in test [2] of 0.73. Besides, in test [3], the inhibition turned out to be 36.4%. Further, in test [4], the Ratio stood at 0.68.
`CN1C(=O)CN=C(c2ccccc2)c2cc(Cl)ccc21` [DIAZEPAM] came in with an Activity in test [2] of 1.
`CN(C)C(=O)N1Cc2c(-c3noc(C4CC4)n3)ncn2-c2ccccc21` [PNU-91571] registered a Ki in test [1] of 13.2 nM. In test [2], this compound yielded an Activity of 0.68. For the same compound, the Ratio in test [4] amounted to 0.69.
Consider `CN1Cc2cccc3c2N(Cc2c(-c4noc(C5CC5)n4)ncn2-3)C1=O`, for which the Ki in test [1] was more than 589 nM; in test [5] it was 3.7 nM. Moreover, in test [2], the Activity turned out to be 0.5. In test [3], this compound returned an inhibition of 16.3%. Further, the Ratio in test [4] is 0.08.
Consider `O=C1COc2cccc3c2N1Cc1c(-c2noc(C4CC4)n2)ncn1-3`, for which, in test [4], the Ratio is 0.35. In test [5], this compound returned a Ki of 2 nM.
In the case of `CC(C)n1c(=O)c2c(-c3noc(C4CC4)n3)ncn2c2ccccc21` [PANADIPLON], the affinity in test [1], expressed as Ki, was 603 nM. Also, the Activity in test [2] came out at 0.04.
`CC(C)(C)OC(=O)N1CC(=O)N2Cc3c(-c4noc(C5CC5)n4)ncn3-c3cccc1c32`: the figures for the inhibition constant Ki in test [1] and in test [5] were more than 589 nM and 579 nM, respectively. The Activity in test [2] was 0.6. This compound also registered an inhibition in test [3] of 13.5%. In test [4], the Ratio turned out to be 0.63.
For `CC(C)N1Cc2cccc3c2N(Cc2c(-c4noc(C5CC5)n4)ncn2-3)C1=O`, in that order: more than 589 nM, 1.2 nM, 0.65, 20.9% and 0.41.
In the same order, the values of `O=C1OCc2cccc3c2N1Cc1c(-c2noc(C4CC4)n2)ncn1-3` are more than 589 nM, 21 nM, 0.35, 14.3% and 0.52.
On to `O=C1CC(c2ccccc2)c2cccc3c2N1Cc1c(-c2noc(C4CC4)n2)ncn1-3` (stereo unspecified), for which the results for the Ki in test [1] and in test [5] were more than 589 nM and 25 nM, respectively. The compound further had an Activity in test [2] of 0.88. Also, the inhibition in test [3] worked out at 13.6%. Also, the Ratio in test [4] came out at 0.88.
